pIC50: −log10 of the molar value.

This passage reports IC50 results from ChEMBL document CHEMBL1131195, “Antileishmanial chalcones: statistical design, synthesis, and three-dimensional quantitative structure-activity relationship analysis” (J Med Chem, 1998).

Assay [1] in a line: Inhibitory activity against phytohemagglutininin A-induced proliferation of human lymphocytes; Not tested due to low solubility. It counts as functional.
For assay [2], the system named is Leishmania donovani. The experiment in a line: Tested in vitro for anti-leishmanial activity against Leishmania. donovani; Not tested due to low solubility. It counts as functional, organism-based.
In assay [3] the test system is Leishmania donovani. The experiment in a line: Tested in vitro for anti-leishmanial activity against Leishmania donovani. In kind it is functional, organism-based. The gist of the method:
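In vitro assay using Leishmania donovani promastigotes incubated with increasing chalcone concentrations, with inhibition of parasite proliferation as the read-out.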

On to `O=C(/C=C/c1ccc(Oc2ccccc2)cc1)c1ccc(C2CCCCC2)cc1`, for which the IC50 result (in assay [1]; in the assay on Leishmania donovani [2]) was “Not Active” in each case.
Regarding `CN(C)c1ccc(/C=C/C(=O)c2ccc(N(C)C)cc2)cc1`, the IC50 entry in assay [1] was “Not Active”. In the assay on Leishmania donovani [3], the pIC50 (usually the negative decadic logarithm of the IC50, by convention in mol/L) was 4.52.
Turning to `CN(C)c1ccc(/C=C/C(=O)c2ccc([N+](=O)[O-])cc2)cc1`, the IC50 result (in assay [1]; in the assay with Leishmania donovani [2]) was “Not Active” each time.
As for `CCCCCCOc1ccc(C(=O)/C=C/c2ccc(OC)cc2OC)cc1`, in assay [1], the IC50 result was “Not Active”. The negative-log IC50 (pIC50) in the assay on Leishmania donovani [3] is 3.87.
`CN(C)c1ccc(C(=O)/C=C/c2ccc([N+](=O)[O-])cc2)cc1`: the IC50 result (in assay [1]; in the assay on Leishmania donovani [2]) was “Not Active” in each case.
`COc1cc(/C=C/C(=O)c2ccc(N(C)C)cc2)cc(OC)c1`: the IC50 entry (in assay [1]; in the assay with Leishmania donovani [2]) was “Not Active” throughout.
On to `C=CCOc1ccc(C(=O)/C=C/c2cc(OC)c(CCCC)c(OC)c2)cc1`, for which, in assay [1], the IC50 entry is reported as “Not Active”. The pIC50 in the assay with Leishmania donovani [3] is 4.05.
